Assay results taken from ChEMBL document CHEMBL3868629, “Discovery of novel N-phenyl 1,4-dihydropyridines with a dual mode of antimycobacterial activity” (Bioorg Med Chem Lett, 2016).

Columns and labels:
[1] = molecular target: ATP-dependent translocase ABCB1 (Homo sapiens, UniProt P08183); assay: Inhibition of human ABCB1 expressed in mouse T-lymphoma cells assessed as rhodamine-123 accumulation by measuring fluorescence activity ratio at 1 uM by flow cytometry relative to control; type: cell-based
[2] = system: Mycobacterium tuberculosis; assay: Antitubercular activity against Mycobacterium tuberculosis H37Rv expressing GFP assessed as growth inhibition at 1 ug/ml measured after 7 days by fluorescence analysis relative to control; type: functional; settings: 168 h, read-out: GI
Outline: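 GFP-expressing H37Rv cultured in 7H9 with 10% OADC, 0.05% Tween 80 and 0.2% glycerol, sealed under an air-permeable membrane. Growth was read as fluorescence (excitation 485 nm, emission 528 nm) after seven days, in triplicate. Fluorescence tracks bacterial growth.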

[3] = molecular target: T1, Multidrug efflux ATP-binding/permease protein Rv0194 (Mycobacterium tuberculosis (strain ATCC 25618 / H37Rv)) (UniProt O53645); assay: Inhibition of GFP-fused Mycobacterium tuberculosis H37Rv Rv0194 assessed as potentiation of ciprofloxacin-mediated antitubercular activity by measuring ciprofloxacin growth inhibition at 0.3 ug/ml (reference value: 19%)
T1 sequence (whole entry): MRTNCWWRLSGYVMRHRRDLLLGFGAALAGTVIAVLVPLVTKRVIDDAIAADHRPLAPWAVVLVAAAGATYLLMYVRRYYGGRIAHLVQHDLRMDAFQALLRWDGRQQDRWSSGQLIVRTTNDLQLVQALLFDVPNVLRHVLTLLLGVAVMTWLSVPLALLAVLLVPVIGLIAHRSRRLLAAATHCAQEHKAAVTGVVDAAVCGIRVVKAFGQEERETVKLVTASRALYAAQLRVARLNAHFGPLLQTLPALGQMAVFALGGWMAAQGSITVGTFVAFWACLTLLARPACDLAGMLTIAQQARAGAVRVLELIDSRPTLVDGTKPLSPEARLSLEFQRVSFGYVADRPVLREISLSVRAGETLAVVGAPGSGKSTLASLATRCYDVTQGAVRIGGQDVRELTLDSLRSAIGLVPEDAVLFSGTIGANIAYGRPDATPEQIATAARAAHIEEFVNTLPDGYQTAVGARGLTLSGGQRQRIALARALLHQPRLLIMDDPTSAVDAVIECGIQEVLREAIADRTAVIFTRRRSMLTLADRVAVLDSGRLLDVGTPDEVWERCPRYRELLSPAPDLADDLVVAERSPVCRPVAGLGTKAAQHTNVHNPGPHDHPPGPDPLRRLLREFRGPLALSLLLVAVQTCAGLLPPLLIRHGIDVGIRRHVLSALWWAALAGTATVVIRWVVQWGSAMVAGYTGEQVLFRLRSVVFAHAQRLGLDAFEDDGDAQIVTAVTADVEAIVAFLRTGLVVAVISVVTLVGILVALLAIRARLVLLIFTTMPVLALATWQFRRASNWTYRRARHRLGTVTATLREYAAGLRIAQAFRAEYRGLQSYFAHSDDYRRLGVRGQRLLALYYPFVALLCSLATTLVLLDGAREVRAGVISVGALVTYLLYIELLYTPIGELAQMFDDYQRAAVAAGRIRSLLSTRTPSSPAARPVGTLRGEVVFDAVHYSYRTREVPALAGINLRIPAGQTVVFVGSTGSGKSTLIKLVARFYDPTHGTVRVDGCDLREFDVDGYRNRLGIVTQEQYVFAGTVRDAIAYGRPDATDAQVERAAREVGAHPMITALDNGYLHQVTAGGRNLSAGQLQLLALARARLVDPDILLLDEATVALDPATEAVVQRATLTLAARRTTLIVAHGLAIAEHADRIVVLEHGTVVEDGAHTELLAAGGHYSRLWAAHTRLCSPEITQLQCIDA
Outline: (§1)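 The antitubercular drug at set concentrations was tested alone and combined with the test compound held at 0.3 µg/mL. The GFP-expressing H37Rv growth assay was used: 7H9 with 10% OADC, 0.05% Tween 80 and 0.2% glycerol, seven days of culture, fluorescence at 485/528 nm, triplicates.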

[4] = molecular target: T1, Multidrug efflux ATP-binding/permease protein Rv0194 (Mycobacterium tuberculosis (strain ATCC 25618 / H37Rv)); assay: Inhibition of GFP-fused Mycobacterium tuberculosis H37Rv Rv0194 assessed as potentiation of clofazimine-mediated antitubercular activity by measuring clofazimine growth inhibition at 0.3 ug/ml (reference value: 39%); outline: as §1
[5] = molecular target: T1, Multidrug efflux ATP-binding/permease protein Rv0194 (Mycobacterium tuberculosis (strain ATCC 25618 / H37Rv)); assay: Inhibition of GFP-fused Mycobacterium tuberculosis H37Rv Rv0194 assessed as potentiation of ciprofloxacin-mediated antitubercular activity by measuring fold increase in ciprofloxacin growth inhibition at 0.3 ug/ml

Chain of ATP-dependent translocase ABCB1 (P08183 whole entry): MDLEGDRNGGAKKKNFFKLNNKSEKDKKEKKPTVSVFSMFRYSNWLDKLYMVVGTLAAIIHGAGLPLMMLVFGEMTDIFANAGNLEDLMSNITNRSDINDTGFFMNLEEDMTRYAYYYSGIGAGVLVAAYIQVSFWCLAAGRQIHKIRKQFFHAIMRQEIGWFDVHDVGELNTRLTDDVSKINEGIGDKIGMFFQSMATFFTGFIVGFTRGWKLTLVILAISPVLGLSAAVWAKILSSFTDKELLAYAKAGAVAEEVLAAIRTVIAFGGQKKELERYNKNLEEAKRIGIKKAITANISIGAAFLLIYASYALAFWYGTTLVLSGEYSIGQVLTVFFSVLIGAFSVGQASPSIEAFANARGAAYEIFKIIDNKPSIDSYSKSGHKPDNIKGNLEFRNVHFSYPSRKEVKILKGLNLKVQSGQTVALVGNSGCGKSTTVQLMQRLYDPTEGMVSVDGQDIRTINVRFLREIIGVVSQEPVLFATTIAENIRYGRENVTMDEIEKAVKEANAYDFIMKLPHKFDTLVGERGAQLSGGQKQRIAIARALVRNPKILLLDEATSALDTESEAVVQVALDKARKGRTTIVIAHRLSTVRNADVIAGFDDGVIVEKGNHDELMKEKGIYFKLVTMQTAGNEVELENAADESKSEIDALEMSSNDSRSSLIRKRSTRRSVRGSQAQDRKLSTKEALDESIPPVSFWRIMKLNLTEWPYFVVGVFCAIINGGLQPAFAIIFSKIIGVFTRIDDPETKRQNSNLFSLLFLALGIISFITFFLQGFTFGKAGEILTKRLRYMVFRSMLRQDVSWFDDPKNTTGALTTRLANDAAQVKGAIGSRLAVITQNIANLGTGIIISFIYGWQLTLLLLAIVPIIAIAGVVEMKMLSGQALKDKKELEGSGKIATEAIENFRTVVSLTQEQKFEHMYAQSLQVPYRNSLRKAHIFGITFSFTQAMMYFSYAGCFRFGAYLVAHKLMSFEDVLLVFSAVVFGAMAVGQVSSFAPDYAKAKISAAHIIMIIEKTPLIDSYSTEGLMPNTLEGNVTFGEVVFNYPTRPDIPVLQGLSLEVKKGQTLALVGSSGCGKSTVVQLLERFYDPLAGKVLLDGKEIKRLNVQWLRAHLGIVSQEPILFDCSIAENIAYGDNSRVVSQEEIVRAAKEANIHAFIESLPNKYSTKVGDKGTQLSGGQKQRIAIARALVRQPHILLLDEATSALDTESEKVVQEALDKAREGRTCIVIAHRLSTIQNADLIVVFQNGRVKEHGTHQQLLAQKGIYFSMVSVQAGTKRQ

SMILES	Ratio [1]	inhibition of growth at 1 µg/mL [2]	growth inhibition (GI) [3]	growth inhibition (GI) [4]	fold change (FC) [5]
CCOC(=O)C1=CN(c2ccccc2)C=C(C(=O)OCC)C1c1cccc(OC)c1	1.1	61%			
NNC(=O)c1ccncc1 [ISONIAZID]		97%			
CCOC(=O)C1=CN(c2ccc(OC)cc2)C=C(C(=O)OCC)C1c1ccc(OC)c(OC)c1	5.2	60%			
CCOC(=O)C1=CN(c2ccccc2)C=C(C(=O)OCC)C1c1ccc(OC)cc1		25%			
CCOC(=O)C1=CN(c2ccccc2)C=C(C(=O)OCC)C1c1ccccc1	4.3	57%			
CCOC(=O)C1=CN(c2ccc(OC)cc2)C=C(C(=O)OCC)C1c1cccc(OC)c1	3.4	41%			
CCOC(=O)C1=CN(c2ccc(OC)cc2)C=C(C(=O)OCC)C1c1ccc(OC)cc1	1.2	35%			
CCOC(=O)C1=CN(c2ccc(OC)cc2)C=C(C(=O)OCC)C1c1ccccc1	3.9	60%			
CCOC(=O)C1=CN(c2ccccc2)C=C(C(=O)OCC)C1c1ccc(OC)c(OC)c1	7.3	30%	46%	60%	2.5
